Results reported in ChEMBL document CHEMBL3576866, “Discovery of a Cyclic Boronic Acid β-Lactamase Inhibitor (RPX7009) with Utility vs Class A Serine Carbapenemases” (J Med Chem, 2015).
Activity calls are given as the source filed them. No cut-off for these calls is given here.

How the values were obtained:
[1] = target: Urokinase-type plasminogen activator (Homo sapiens, UniProt P00749); test: Inhibition of urokinase (unknown origin) using NGK-pNA as substrate preincubated for 10 mins followed by substrate addition measured for 30 mins by spectrophotometric analysis
Summary of the method: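 Urokinase, from a commercial source, in 50 mM Tris-HCl, pH 8.5, 38 mM NaCl. Mixed with inhibitor at various concentrations for 10 min at 37 °C, then NGK-pNA (listed at 100 μM) added and absorbance monitored for 30 min. Rates were relative to untreated; IC50 is the concentration giving 50% inhibition.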

[2] = Inhibition of Escherichia coli recombinant CTX-M-15 assessed as substrate nitrocefin degradation preincubated for 10 mins followed by substrate addition measured every 10 secs for 10 mins by spectrophotometric analysis
Summary of the method: (§1)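 β-Lactamases purified from overexpressing recombinant E. coli. Enzyme preincubated with inhibitor at varying concentrations for 10 min at room temperature in 50 mM Na phosphate pH 7.0, 0.1 mg/mL BSA. Then 50 μM nitrocefin (final) added and cleavage read at 490 nm every 10 s for 10 min. Ki derived by the Waley method.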

Klebsiella oxytoca [3] = test: Inhibition of Klebsiella oxytoca KX1019 OXA-2 assessed as imipenem MIC at 4 ug/ml by broth microdilution method
Klebsiella oxytoca [4] = test: Inhibition of Klebsiella oxytoca KX1019 OXA-2 assessed as ertapenem MIC at 4 ug/ml by broth microdilution method
Chymase = Chymase (Homo sapiens, UniProt P23946); test: Inhibition of chymase (unknown origin) using Suc-AAPF-AMC as substrate preincubated for 10 mins followed by substrate addition measured for 30 mins by spectrophotometric analysis
Summary of the method: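 Commercial chymase in 100 mM Tris, pH 8.0, 2 M NaCl, 0.01% Triton X-100. Mixed with inhibitor at various concentrations for 10 min at 37 °C before Suc-AAPF-AMC (listed at 40 μM), then fluorescence followed for 30 min. Rates were taken relative to a no-treatment control; IC50 is the concentration giving 50% inhibition.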

Klebsiella pneumoniae [5] = test: Inhibition of Klebsiella pneumoniae KP1004 SHV-11 assessed as meropenem MIC at 4 ug/ml by broth microdilution method
Summary of the method: (§2)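 CLSI broth microdilution (M07-A9, 2012) MIC of the carbapenem against clinical serine carbapenemase-producing strain, tested alone and with the inhibitor held at a fixed 4 μg/mL.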

Klebsiella pneumoniae [6] = test: Inhibition of Klebsiella pneumoniae KP1087 KPC-2 assessed as biapenem MIC at 4 ug/ml by broth microdilution method
Prothrombin = Prothrombin (Homo sapiens, UniProt P00734); test: Inhibition of thrombin (unknown origin) using Benz-FVR-AMC as substrate preincubated for 10 mins followed by substrate addition measured for 30 mins by spectrophotometric analysis
Summary of the method: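 Thrombin, from a commercial source, in 20 mM Tris-HCl, pH 8, 150 mM NaCl, 2.5 mM CaCl2. Preincubated with inhibitor at various concentrations for 10 min at 37 °C. Benz-FVR-AMC (listed at 10 μM) was then added and the signal monitored for 30 min. Rates were relative to untreated; IC50 is the concentration giving 50% inhibition.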

[7] = target: Beta lactamase TEM-1 (Klebsiella pneumoniae) (UniProt Q7B899); test: Inhibition of Klebsiella pneumoniae KP1004 TEM-1 assessed as imipenem MIC at 4 ug/ml by broth microdilution method; summary of the method: as §2
[8] = Cmax in rat at 1000 mg/kg, iv administered as 0.5 hrs infusion by HPLC-MS method; type: ADME, organism-based; parameters: dose 1000 mg/kg, route intravenous; conditions: in vivo
[9] = target: T1, Class A carbapenemase (Enterobacter cloacae) (UniProt A7WP95); test: Inhibition of Enterobacter cloacae ECL1061 KPC-3 assessed as cefepime MIC at 4 ug/ml by broth microdilution method
T1 sequence (whole entry): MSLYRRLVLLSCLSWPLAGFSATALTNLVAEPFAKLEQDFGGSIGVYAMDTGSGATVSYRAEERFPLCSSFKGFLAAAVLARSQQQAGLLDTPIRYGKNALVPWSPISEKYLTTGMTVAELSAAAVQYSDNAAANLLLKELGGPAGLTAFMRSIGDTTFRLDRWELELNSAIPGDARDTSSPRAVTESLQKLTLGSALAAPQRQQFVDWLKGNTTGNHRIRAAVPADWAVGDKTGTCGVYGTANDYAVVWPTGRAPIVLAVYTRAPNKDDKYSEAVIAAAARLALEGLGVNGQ

[10] = Inhibition of Escherichia coli recombinant CMY-2 assessed as substrate nitrocefin degradation preincubated for 10 mins followed by substrate addition measured every 10 secs for 10 mins by spectrophotometric analysis; summary of the method: as §1
Klebsiella pneumoniae [11] = test: Inhibition of Klebsiella pneumoniae KP1004 SHV-11 assessed as biapenem MIC at 4 ug/ml by broth microdilution method; summary of the method: as §2
[12] = target: Beta-lactamase (Klebsiella pneumoniae) (UniProt Q93LQ9); test: Inhibition of Klebsiella pneumoniae KP1084 KPC-3 assessed as ertapenem MIC at 4 ug/ml by broth microdilution method; summary of the method: as §2
[13] = target: Beta lactamase TEM-1 (Klebsiella pneumoniae) (UniProt Q7B899); test: Inhibition of Klebsiella pneumoniae KP1084 TEM-1 assessed as biapenem MIC at 4 ug/ml by broth microdilution method
[14] = AUC (0 to infinity) in rat at 1000 mg/kg, iv administered as 0.5 hrs infusion by HPLC-MS method; type: ADME, organism-based; parameters: dose 1000 mg/kg, route intravenous, time infinity; conditions: in vivo
[15] = Volume of distribution in rat at 100 mg/kg, iv administered as 0.5 hrs infusion by HPLC-MS method; type: ADME, organism-based; conditions: in vivo
[16] = AUC (0 to infinity) in rat at 100 mg/kg, iv administered as 0.5 hrs infusion by HPLC-MS method; type: ADME, organism-based; parameters: dose 100 mg/kg, route intravenous, time infinity; conditions: in vivo
Enterobacter cloacae [17] = test: Inhibition of Enterobacter cloacae ECL1058 SHV-11 assessed as meropenem MIC at 4 ug/ml by broth microdilution method
Klebsiella oxytoca [18] = test: Inhibition of Klebsiella oxytoca KX1019 OXA-2 assessed as meropenem MIC at 4 ug/ml by broth microdilution method
Enterobacter cloacae [19] = test: Inhibition of Enterobacter cloacae EC1010 CMY-6 assessed as cefepime MIC at 4 ug/ml by broth microdilution method
Summary of the method: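 CLSI broth microdilution (M07-A9) against clinical strains expressing serine β-lactamases.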

[20] = Inhibition of elastase (unknown origin) using Suc-AAPA-pNA as substrate preincubated for 10 mins followed by substrate addition measured for 30 mins by spectrophotometric analysis; parameters: species or system Homo sapiens
Summary of the method: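 Elastase from a commercial source in 25 mM Tris-HCl, pH 8.0. Inhibitor at various concentrations was preincubated 10 min at 37 °C. Suc-AAPA-pNA (listed at 50 μM) was added and absorbance followed for 30 min. Rates were relative to untreated; IC50 is the concentration giving 50% inhibition.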

[21] = target: Beta-lactamase TEM (Enterobacter cloacae) (UniProt Q6W9J1); test: Inhibition of Enterobacter cloacae ECL1058 TEM-1 assessed as biapenem MIC at 4 ug/ml by broth microdilution method
[22] = AUC (0 to infinity) in rat at 300 mg/kg, iv administered as 0.5 hrs infusion by HPLC-MS method; type: ADME, organism-based; parameters: dose 300 mg/kg, time infinity, route intravenous; conditions: in vivo
Klebsiella pneumoniae [23] = test: Antibacterial activity against Klebsiella pneumoniae KP1004 by broth microdilution method; type: functional, organism-based

Chain of Beta lactamase TEM-1 (Klebsiella pneumoniae) (Q7B899 as listed by the source): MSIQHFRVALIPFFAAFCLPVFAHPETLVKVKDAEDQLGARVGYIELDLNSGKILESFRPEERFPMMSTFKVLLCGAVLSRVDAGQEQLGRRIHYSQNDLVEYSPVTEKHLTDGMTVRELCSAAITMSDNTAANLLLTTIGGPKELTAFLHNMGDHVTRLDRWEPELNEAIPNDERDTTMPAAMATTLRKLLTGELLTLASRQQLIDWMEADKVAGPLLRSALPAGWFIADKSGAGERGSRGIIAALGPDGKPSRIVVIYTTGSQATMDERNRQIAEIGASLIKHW
Chain of Beta-lactamase (Klebsiella pneumoniae) (Q93LQ9 as listed by the source): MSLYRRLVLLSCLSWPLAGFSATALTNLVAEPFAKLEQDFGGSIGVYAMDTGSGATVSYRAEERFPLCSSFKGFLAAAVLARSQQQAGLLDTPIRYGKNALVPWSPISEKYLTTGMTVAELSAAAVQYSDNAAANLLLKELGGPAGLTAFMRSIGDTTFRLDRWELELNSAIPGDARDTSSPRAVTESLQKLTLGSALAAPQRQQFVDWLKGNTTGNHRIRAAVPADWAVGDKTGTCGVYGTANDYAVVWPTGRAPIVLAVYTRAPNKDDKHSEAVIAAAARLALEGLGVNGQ
Chain of Chymase (P23946 whole entry): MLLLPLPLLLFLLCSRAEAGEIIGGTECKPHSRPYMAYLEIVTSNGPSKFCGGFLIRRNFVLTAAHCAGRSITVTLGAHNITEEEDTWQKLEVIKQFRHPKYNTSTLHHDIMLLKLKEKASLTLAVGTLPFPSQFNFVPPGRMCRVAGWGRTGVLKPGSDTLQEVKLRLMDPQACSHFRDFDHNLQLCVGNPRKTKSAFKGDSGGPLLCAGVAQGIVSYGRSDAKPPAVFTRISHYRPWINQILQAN
Chain of Beta-lactamase TEM (Enterobacter cloacae) (Q6W9J1 as listed by the source): as the sequence (Q7B899 as listed by the source) above

O=C(O)C[C@@H]1CC[C@H](NC(=O)Cc2cccs2)B(O)O1 [VABORBACTAM]
IC50 [1]: > 1000 µM | Ki [2]: 0.044 µM | MIC (Klebsiella oxytoca [3]): 0.13 µg/mL | MIC (Klebsiella oxytoca [4]): 0.25 µg/mL | IC50 (Chymase): > 1000 µM | MIC (Klebsiella pneumoniae [5]): ≤ 0.06 µg/mL | MIC (Klebsiella pneumoniae [6]): 0.25 µg/mL | IC50 (Prothrombin): > 1000 µM | MIC [7]: < 0.06 µg/mL | Cmax [8]: 2600 µg/mL | MIC [9]: 2 µg/mL | Ki [10]: 0.099 µM | MIC (Klebsiella pneumoniae [11]): ≤ 0.06 µg/mL | MIC [12]: 4 µg/mL | MIC [13]: 0.25 µg/mL | AUC(0-inf) [14]: 1040 µg·h/mL | Vd [15]: 0.97 L/kg | AUC(0-inf) [16]: 64 µg·h/mL | MIC (Enterobacter cloacae [17]): < 0.06 µg/mL | MIC (Klebsiella oxytoca [18]): < 0.06 µg/mL | MIC (Enterobacter cloacae [19]): 4 µg/mL | IC50 [20]: > 1000 µM | MIC [21]: < 0.06 µg/mL | AUC(0-inf) [22]: 239 µg·h/mL | Activity (Klebsiella pneumoniae [23]): inactive
